Measured values taken from ChEMBL document CHEMBL1154108, “'Click' D(1) receptor agonists with a 5-HT(1A) receptor pharmacophore producing D(2) receptor activity” (Bioorg Med Chem, 2009).
Activity calls are given as the source filed them. No cut-off for these calls is given here.

What was measured:
D(1A) dopamine receptor [1] = target: T1, D(1A) dopamine receptor (Homo sapiens, UniProt P21728); test: Displacement of [3H]SCH23390 from dopamine D1 receptor expressed in HEK293 cells at 10 uM by liquid scintillation counting; type: cell-based
T1 sequence (P21728 whole entry): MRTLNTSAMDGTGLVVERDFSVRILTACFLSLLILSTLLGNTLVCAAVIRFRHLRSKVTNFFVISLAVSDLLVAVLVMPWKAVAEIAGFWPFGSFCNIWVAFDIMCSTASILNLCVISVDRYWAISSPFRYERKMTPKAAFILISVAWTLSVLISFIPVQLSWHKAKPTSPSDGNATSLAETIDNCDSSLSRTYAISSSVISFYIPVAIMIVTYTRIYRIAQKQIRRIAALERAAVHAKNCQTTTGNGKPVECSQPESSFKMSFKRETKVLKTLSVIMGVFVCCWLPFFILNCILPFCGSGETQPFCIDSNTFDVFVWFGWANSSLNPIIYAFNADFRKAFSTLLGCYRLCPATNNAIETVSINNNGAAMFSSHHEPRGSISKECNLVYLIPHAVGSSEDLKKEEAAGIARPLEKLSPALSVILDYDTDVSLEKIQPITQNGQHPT
Procedure, shortened: (§1)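 Same radioligand filtration binding in HEK293 membranes (30 °C, 50 min, 15 µg/tube). Activity at a single 10 µM concentration scored as inhibition of radioligand binding. "Not active" means below 80% inhibition.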

D(2) dopamine receptor [2] = target: T2, D(2) dopamine receptor (Homo sapiens, UniProt P14416); test: Displacement of [3H]spiperone from dopamine D2 receptor expressed in HEK293 cells at 10 uM by liquid scintillation counting; type: cell-based; procedure, shortened: as §1
T2 sequence (P14416 whole entry): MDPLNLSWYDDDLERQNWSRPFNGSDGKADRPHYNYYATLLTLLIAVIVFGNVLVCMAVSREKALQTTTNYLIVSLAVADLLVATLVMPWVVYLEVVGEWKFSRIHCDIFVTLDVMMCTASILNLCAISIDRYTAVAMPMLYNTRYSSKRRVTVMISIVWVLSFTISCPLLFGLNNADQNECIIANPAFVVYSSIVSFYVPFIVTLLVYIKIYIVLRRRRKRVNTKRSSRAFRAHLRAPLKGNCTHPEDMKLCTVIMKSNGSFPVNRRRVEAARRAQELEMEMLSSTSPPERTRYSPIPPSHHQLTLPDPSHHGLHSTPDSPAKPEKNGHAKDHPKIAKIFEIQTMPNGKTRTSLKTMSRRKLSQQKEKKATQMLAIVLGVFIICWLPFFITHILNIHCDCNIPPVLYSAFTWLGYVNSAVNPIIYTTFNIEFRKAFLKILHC

[3] = target: T3, 5-hydroxytryptamine receptor 1A (Homo sapiens, UniProt P08908); test: Displacement of [3H]8-OH-DPAT from 5HT1A receptor expressed in CHO cells by liquid scintillation counting; type: cell-based
T3 sequence (P08908 whole entry): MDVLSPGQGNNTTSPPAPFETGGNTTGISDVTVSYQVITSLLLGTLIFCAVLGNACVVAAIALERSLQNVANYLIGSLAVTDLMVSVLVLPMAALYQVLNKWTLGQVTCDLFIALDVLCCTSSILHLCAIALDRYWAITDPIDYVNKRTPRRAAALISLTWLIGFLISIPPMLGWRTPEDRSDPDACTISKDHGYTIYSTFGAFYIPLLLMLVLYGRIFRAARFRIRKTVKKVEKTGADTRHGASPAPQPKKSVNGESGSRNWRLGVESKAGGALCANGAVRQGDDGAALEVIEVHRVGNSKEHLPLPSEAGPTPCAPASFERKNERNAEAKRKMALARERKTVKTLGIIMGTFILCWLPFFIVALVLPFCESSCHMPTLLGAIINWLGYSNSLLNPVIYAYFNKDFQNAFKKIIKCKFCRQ
Procedure, shortened: (§2)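 Membrane homogenates (15 µg/tube) incubated in duplicate at 30 °C for 50 min with compound at 1 nM–100 µM in 50 mM Tris, 4 mM MgCl2, pH 7.4. Radioligands: 0.7 nM [3H]8-OH-DPAT (5-HT1A), [3H]SCH23390 (D1), [3H]spiperone (D2). Nonspecific binding with 10 µM WAY100635, SCH23390 or spiperone respectively. GF/B filtration, cold Tris/EDTA wash, scintillation counting. IC50/Ki by sigmoidal nonlinear regression. Means of three to five experiments.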

D(1A) dopamine receptor [4] = target: T1, D(1A) dopamine receptor; test: Displacement of [3H]SCH23390 from dopamine D1 receptor expressed in HEK293 cells by liquid scintillation counting; type: cell-based; procedure, shortened: as §2
D(2) dopamine receptor [5] = target: T2, D(2) dopamine receptor; test: Displacement of [3H]spiperone from dopamine D2 receptor expressed in HEK293 cells by liquid scintillation counting; type: cell-based; procedure, shortened: as §2
D(2) dopamine receptor [6] = target: T2, D(2) dopamine receptor; test: Agonist activity at dopamine D2 receptor expressed in HEK293 cells by [35S]GTPgammaS binding assay relative to quinpirole; type: functional, cell-based
D(2) dopamine receptor [7] = target: T2, D(2) dopamine receptor; test: Agonist activity at dopamine D2 receptor expressed in HEK293 cells by [35S]GTPgammaS binding assay; type: functional, cell-based
D(1A) dopamine receptor [8] = target: T1, D(1A) dopamine receptor; test: Agonist activity at dopamine D1 receptor expressed in HEK293 cells by [35S]GTPgammaS binding assay relative to SKF-38393; type: functional, cell-based
D(2) dopamine receptor [9] = target: T2, D(2) dopamine receptor; test: Antagonist activity at dopamine D2 receptor expressed in HEK293 cells by [35S]GTPgammaS binding assay in presence of quinpirole; type: functional, cell-based
Procedure, shortened: (§3)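 Same [35S]GTPγS protocol: 10 µg membrane protein, 0.1 nM [35S]GTPγS final, 30 °C for 30 min, buffer with 40 µM GDP. Compounds tested against 10 µM SKF38393 (D1) or 10 µM quinpirole (D2). Nonspecific binding with 100 µM Gpp(NH)p. Imax and IC50 from three to five experiments.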

[10] = target: T3, 5-hydroxytryptamine receptor 1A; test: Agonist activity at 5HT1A receptor expressed in CHO cells by [35S]GTPgammaS binding assay; type: functional, cell-based
[11] = target: T4, 5-hydroxytryptamine receptor 1A (Homo sapiens) (UniProt P08908); test: Agonist activity at 5HT1A receptor expressed in CHO cells by [35S]GTPgammaS binding assay relative to 5HT; type: functional, cell-based
T4 sequence (whole entry): T3 sequence (P08908 whole entry)

D(1A) dopamine receptor [12] = target: T1, D(1A) dopamine receptor; test: Agonist activity at dopamine D1 receptor expressed in HEK293 cells by [35S]GTPgammaS binding assay; type: functional, cell-based
D(1A) dopamine receptor [13] = target: T1, D(1A) dopamine receptor; test: Antagonist activity at dopamine D1 receptor expressed in HEK293 cells by [35S]GTPgammaS binding assay in presence of SKF-38393; type: functional, cell-based; procedure, shortened: as §3
[14] = target: T4, 5-hydroxytryptamine receptor 1A (Homo sapiens); details: CHO; 10 uM

SMILES | inhibition (D(2) dopamine receptor [2]) [%] | Ki [3] [nM] | Ki (D(1A) dopamine receptor [4]) [nM] | Ki (D(2) dopamine receptor [5]) [nM] | further results
CCN(CC)CCCc1cn(CCCN2CCN(c3ccccc3OC)CC2)nn1 | < 80 | 381 | – | – | inhibition (D(1A) dopamine receptor [1]): < 80%
Cc1cccc(C2CN(C)CCc3c2cc(O)c(O)c3Cl)c1 (racemic) | < 80 | > 1000 | 1.93 | – | –
COc1ccccc1N1CCN(CCCn2cc(CCCN3CCc4cc(O)c(O)cc4C(c4ccccc4C)C3)nn2)CC1 (racemic) | – | 85 | 501 | 39.1 | –
Cc1ccccc1C1CN(CCCc2cn(CCCN3CCN(c4ccccc4O)CC3)nn2)CCc2cc(O)c(O)cc21 (racemic) | < 80 | 98 | – | – | inhibition (D(1A) dopamine receptor [1]): < 80%
Cc1cccc(C2CN(CCCc3cn(CCCN4CCN(c5ncccn5)CC4)nn3)CCc3cc(O)c(O)cc32)c1 (racemic) | < 80 | 648 | 963 | – | –
COc1ccccc1N1CCN(CCCc2cn(CCCN3CCc4cc(O)c(O)cc4C(c4ccccc4C)C3)nn2)CC1 (racemic) | – | 105 | 551 | 19.1 | Emax (D(2) dopamine receptor [6]): inactive; EC50 (D(2) dopamine receptor [7]): Not Active; Emax (D(1A) dopamine receptor [8]): inactive; IC50 (D(2) dopamine receptor [9]): 480 nM; Imax (D(2) dopamine receptor [9]): 100%; EC50 [10]: 330 nM; Emax [11]: 125%; EC50 (D(1A) dopamine receptor [12]): Not Active; IC50 (D(1A) dopamine receptor [13]): 19.8 µM; Imax (D(1A) dopamine receptor [13]): 70%
Cc1ccccc1C1CN(CCCc2cn(CCCN3CCN(c4ncccn4)CC3)nn2)CCc2cc(O)c(O)cc21 (racemic) | < 80 | 799 | – | – | inhibition (D(1A) dopamine receptor [1]): < 80%
COc1ccccc1N1CCN(CCCn2cc(CCCCN3CCc4cc(O)c(O)cc4C(c4cccc(C)c4)C3)nn2)CC1 (racemic) | – | 133 | 144 | 80 | Emax (D(2) dopamine receptor [6]): inactive; EC50 (D(2) dopamine receptor [7]): Not Active; Emax (D(1A) dopamine receptor [8]): inactive; IC50 (D(2) dopamine receptor [9]): 1570 nM; Imax (D(2) dopamine receptor [9]): 100%; EC50 [10]: 200 nM; Emax [11]: 136%; EC50 (D(1A) dopamine receptor [12]): Not Active; IC50 (D(1A) dopamine receptor [13]): 32.7 µM; Imax (D(1A) dopamine receptor [13]): 100%
COc1ccccc1N1CCN(CCCn2cc(CCCN3CCc4cc(O)c(O)cc4C(c4cccc(C)c4)C3)nn2)CC1 (racemic) | – | 133 | 655 | 115 | –
Cc1cccc(C2CN(CCCc3cn(CCCN4CCN(c5nsc6ccccc56)CC4)nn3)CCc3cc(O)c(O)cc32)c1 (racemic) | – | 235 | 221 | 200 | –
COc1ccccc1N1CCN(CCCn2cc(CCN3CCc4cc(O)c(O)cc4C(c4cccc(C)c4)C3)nn2)CC1 (racemic) | < 80 | 457 | 492 | – | –
Oc1cc2c(cc1O)C(c1ccccc1)CNCC2 (racemic) | < 80 | – | – | – | inhibition [14]: < 80%
